# Tb hexokinase = blocks Trypanosoma brucei hexokinase 1 activity. inhibition, % at 10 µM. recombinant TbHK1, G6PDH-coupled NADH A340. 220,000 tested, 0.11% active;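 active means inhibition of 50% or more in the single-dose primary screen; inactive means inhibition below 50%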
# HSF1 inhib = HSF1 inhibition. NIH3T3-HGL HSE-luciferase, MG132-induced, luminescence 8 h; active compounds read low. activity change, negative = inhibition, % at 7.5 µM (by protocol). 300,000 tested, 0.77% active. AID 2098;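 active means more than half of replicate wells show activity change below -50%, luminescence cut by over half; inconclusive means some wells, but at most half, below -50%; inactive means no replicate well below -50%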;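 further: luciferase reports HSF-1 transcriptional activity via heat shock element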
# Hsp70 activator = transcriptional activators of Hsp70; HeLa Hsp70 promoter luciferase reporter, luminescence; scaled: vehicle 0, proteasome-inhibitor control 100%; activation, % at 10 µM; 200,000 tested, 0.04% active; AID 1203;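 active means activation above the mean across all tested compounds plus 3 SD, cutoff set per campaign, cut at about 5.5% in these data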
# HKDC1 inh = HKDC1 (human) hexokinase inhibition; recombinant HKDC1, G6PDH/diaphorase resazurin coupled fluorescence; inhibition, % at 20 µM; 340,000 tested, 0.16% active;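 active means inhibition above about 35% when tested at 20 µM, limit read from the data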
#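 Test system: Recombinant HKDC1 (HK5) hexokinase enzyme, produced in-house | Input: HKDC1 at 5 µg/mL | Buffer or medium: Tris pH 8.0 buffer with MgCl2, Tween-20, BSA, BME | Schedule: 90 min reaction incubation at room temperature, dark | Technique: Resazurin-to-resorufin fluorescence via G6PDH and diaphorase coupling, 525/613 nm | Controls: DMSO wells with and without enzyme mix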
# HSP90 inh = blocks HSP90-mediated luciferase refolding in reticulocyte lysate; Rabbit reticulocyte lysate, luciferase refolding luminescence, 3 h; inhibition, % at 5.6 µM; 290,000 tested, 0.91% active; AID 1789;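 active means inhibition above the screen-wide mean plus 3 SD, computed separately per campaign, cut at about 16% in these data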;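 further: inhibitors lower the luminescence because luciferase stays unfolded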
# HSF1 activator = increases HSF-1 driven luciferase reporter signal; AID 504408; 300,000 tested, 1.7% active; activation, % at 9 µM; NIH3T3-HGL HSF-1 luciferase reporter, MG132, 8 h; 100% = twice DMSO control signal;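 active means mean replicate activation of at least 50% with a set share of replicates each reaching 50%; inconclusive means only one of those two conditions met; inactive means mean below 50% and too few replicates reaching it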
# HSP90 inh confirm = confirmation of HSP90 inhibitors. shares compounds with HSP90 inh. rabbit reticulocyte lysate, luciferase refolding luminescence, 3 h. inhibition, % at 5.9 µM. 2,300 tested, 64% active. AID 1846; in the data active means inhibition above about 18%
# luciferase ctr = firefly luciferase inhibition, HSP90 counter-screen; shares compounds with HSP90 inh; purified native firefly luciferase, luminescence; inhibition, % at 5.9 µM; 2,300 tested, 48% active;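 active means inhibition above the mean inhibition of all tested sample wells plus 3 SD, cut at about 10% in these data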
# Target sequence (P08659 whole entry, looked up): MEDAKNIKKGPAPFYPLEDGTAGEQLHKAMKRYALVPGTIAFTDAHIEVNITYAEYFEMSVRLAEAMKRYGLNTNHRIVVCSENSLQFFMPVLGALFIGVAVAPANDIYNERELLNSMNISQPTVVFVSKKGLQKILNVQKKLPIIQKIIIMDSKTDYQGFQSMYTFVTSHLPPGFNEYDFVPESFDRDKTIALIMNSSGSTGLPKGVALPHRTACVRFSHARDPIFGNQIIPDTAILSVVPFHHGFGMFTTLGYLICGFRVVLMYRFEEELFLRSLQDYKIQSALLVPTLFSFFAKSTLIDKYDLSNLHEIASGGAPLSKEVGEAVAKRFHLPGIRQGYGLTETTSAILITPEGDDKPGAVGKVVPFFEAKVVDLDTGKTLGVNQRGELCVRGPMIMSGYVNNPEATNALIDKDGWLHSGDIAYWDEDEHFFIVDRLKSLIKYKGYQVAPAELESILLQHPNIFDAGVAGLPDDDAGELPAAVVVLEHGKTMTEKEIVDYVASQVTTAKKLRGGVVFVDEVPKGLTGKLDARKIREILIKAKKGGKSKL
# Numbers stand for hits; n = inactive; u = inconclusive; x = not tested or not shown. Compounds with a hit are over-represented: about 3.1% of the library has one in this group of screens.
SMILES,Tb hexokinase,HSF1 inhib,Hsp70 activator,HKDC1 inh,HSP90 inh,HSF1 activator,HSP90 inh confirm,luciferase ctr
O=C(Nc1nnc(-c2ccc(F)cc2)s1)c1ccco1,x,n,x,n,50.5,n,n,n
CCn1c(=O)n(CC)c2cc(N3CCCC3)c(NC(=O)c3cc(Cl)ccc3OC)cc21,x,n,x,n,n,n,x,x
Cc1ccc(NC(=O)c2oc3ccc(Br)cc3c2C)cc1S(=O)(=O)N1CCOCC1,x,x,x,n,x,x,x,x
COc1ccccc1CNC(=O)[C@@H](NC(=O)C1CCN(C(=O)[C@@H]2CCCN2)CC1)C(C)C,x,n,x,n,n,n,x,x
Cc1cc(/C=c2\sc3nc4ccccc4n3c2=O)c(C)n1-c1ccc(C(=O)O)cc1,n,n,n,n,n,n,x,x
Cc1[nH]c2ccccc2c1C(=O)CSc1nc2ccccc2[nH]1,n,n,n,n,n,n,x,x
Cc1ccc2c(CN3CCN(S(=O)(=O)c4ccccc4C(F)(F)F)CC3)cc(=O)oc2c1C,x,x,x,n,x,x,x,x
Cc1ccc(NC(C)C(=O)N/N=C/c2ccc([N+](=O)[O-])s2)cc1 (configuration not stated),n,n,n,n,34.7,n,n,n
C=CCn1c(Sc2ncc([N+](=O)[O-])s2)n[nH]c1=O,n,n,x,n,n,u,x,x
O=C(N/N=C/c1ccc(-c2ccccc2[N+](=O)[O-])o1)c1cccnc1,n,n,n,n,31.9,n,n,n
O=C(NCc1ccncc1)C1CCCN(S(=O)(=O)c2cc(Cl)ccc2Cl)C1 (configuration not stated),x,n,x,n,x,n,x,x
O=C(Nc1ccccc1)c1cn2ccccc2n1,n,n,x,n,37,n,59,41
Cc1ccc(OCc2nnnn2-c2ccccc2)cc1,n,n,n,n,75,n,n,n
Cc1cccc(OCCCCn2c(CO)nc3ccccc32)c1,x,n,x,n,n,n,x,x
Cc1cc(C)cc(OCC(O)CN2CCC(CN3C(=O)c4cccc5cccc(c45)C3=O)CC2)c1 (configuration not stated),x,n,x,n,x,n,x,x
O=[N+]([O-])c1ccc(S(=O)(=O)Nc2ccccn2)cc1,x,n,x,n,n,n,x,x
Brc1ccc(-c2nc(-c3ccccn3)no2)o1,n,n,n,n,44.5,n,60.0,55.1
CC(C)Oc1ccc(CCC(=O)NNC(=S)Nc2ccccc2)cc1,n,n,x,n,18.1,n,n,n
O=C(Nc1nccs1)c1sc2ccccc2c1Cl,n,n,n,n,23,n,50,45
O=C(NCC(c1ccco1)N1CCCC1)c1cccc(S(=O)(=O)N2CCOCC2)c1 (configuration not stated),x,x,x,n,x,x,x,x
Nc1cc(=O)[nH]c(SCC(=O)NNC(=O)Cc2ccccc2)n1,n,n,n,n,23.5,n,n,n
CCOC(=O)N1N=C(C)CC1(O)c1ccccc1 (configuration not stated),n,n,n,n,n,n,x,x
CN1CCc2c(sc(NC(=O)c3ccc([N+](=O)[O-])o3)c2C(N)=O)C1,x,n,x,n,n,n,x,x
NC(=S)N=Nc1c(O)[nH]c2ccc(F)cc12,n,n,n,n,n,n,x,x
COc1ccc(C(=O)Nn2c(SCc3ccc([N+](=O)[O-])cc3)nc3ccccc3c2=O)cc1,n,u,n,n,55.2,n,45.1,33.4
SMILES,Tb hexokinase,HSF1 inhib,Hsp70 activator,HKDC1 inh,HSP90 inh,HSF1 activator,HSP90 inh confirm,luciferase ctr
Cc1c(-c2nc(-c3ccc(C(C)(C)C)cc3)no2)n(C)oc1=O,n,-74,x,n,70,n,91,n
Nc1nc(-c2ccc(NC(=O)c3ccco3)cc2)cs1,x,n,x,n,28.4,n,50.6,46.0
Cc1ccc(S(=O)(=O)N(Cc2ccccc2)c2ccccc2C(=O)N2CCCCC2)cc1,x,n,x,n,n,n,x,x
O=[N+]([O-])/C=C\c1ccc(N2CCOCC2)cc1,x,n,x,n,x,n,x,x
O=C(Nc1ccc2oc(-c3ccncc3)nc2c1)c1ccco1,x,n,x,n,n,n,x,x
Cc1ccnc(NC(=O)C(Cc2ccccc2)NC(=O)c2ccccc2)c1 (configuration not stated),x,x,x,n,x,x,x,x
COc1ccc(-c2cc(C(=O)Nc3cccc(O)c3)no2)cc1,x,n,x,n,30.7,n,70.5,53.6
COC(=O)C1CCc2c(ccc3c2CCCC3)C1=O (configuration not stated),x,x,x,n,x,x,x,x
CC(C)(C)c1ccc(OCC(O)CN2CCN(c3ccccn3)CC2)cc1 (configuration not stated),x,n,x,n,39.7,n,n,n
COCCCNC(=O)C(=O)Nc1cc2c3c(c1)CCN3C(=O)CC2,x,n,x,n,n,n,x,x
Cc1cccc(NC(=O)/C(C#N)=C/c2ccc(Cl)cc2)n1,x,n,x,n,n,n,x,x
O=C(/C=C/c1ccc(S(=O)(=O)N2CCOCC2)cc1)NCc1ccccc1F,x,x,x,n,x,x,x,x
CC1(C)NC(=O)N(CCOc2cccc(Cl)c2Cl)C1=O,n,n,n,n,18.3,n,n,n
CC(=O)Nc1cccc(C(=O)N2CCN(S(=O)(=O)c3ccc(C4CCCCC4)cc3)CC2)c1,x,x,x,n,x,x,x,x
CCC(C)c1ccc(NC(=O)c2cccs2)cc1 (configuration not stated),n,n,n,n,17.4,u,24.3,n
O=C(/C=C/c1cnc2ccccc2n1)NC12CC3CC(CC(C3)C1)C2,n,-71.3,n,n,28.0,n,43.6,32.0
Cc1cccc(-c2nnc(NC(=O)c3ccco3)s2)c1,x,n,x,n,n,n,x,x
Cc1ccc(C(=O)n2c3ccccc3c3ccccc32)cc1,n,n,n,n,17.0,n,n,n
Cc1oc(-c2ccc(-c3ccccc3)cc2)nc1CN1CCN(CC(=O)N(C)C)CC1,n,n,n,n,67.3,n,79.0,18.2
Cc1cc(NC(=O)CSc2nnc(COc3cccc(C)c3C)n2Cc2ccco2)no1,n,n,n,n,n,n,x,x
Cc1c(OCc2ccccc2)c(=O)ccn1Cc1ccccc1,n,n,n,n,20,n,n,n
CCCCN1C(C)=CC(=C2C(=O)c3ccccc3C2=O)C=C1C,n,n,n,n,17.2,n,43.2,30.9
CCOC(=O)C(CCCP(=O)(c1ccccc1)c1ccccc1)(NC(C)=O)C(=O)OCC,n,n,x,n,23,n,n,n
CC1CC(=O)N(CC(=O)NCc2ccc3c(c2)OCO3)c2ccccc2S1 (configuration not stated),n,n,n,n,n,n,x,x
Cc1ccc(C(=O)NCCc2cccs2)cc1,n,n,n,n,54.8,n,74.2,62.1
CC(C)n1cc(CN2CCCC(C(=O)Nc3cccc(-c4cc5ccccc5[nH]4)c3)C2)cn1 (configuration not stated),x,n,x,n,18,n,n,n

# Screens deposited in PubChem by several laboratories.
